Test results from ChEMBL document CHEMBL3856197 (Eur J Med Chem, 2016).
Active and inactive are the calls of the source. No cut-off for these calls is given here.

Legend:
Mus musculus [1] = species on record: Mus musculus; test: Cytotoxicity against BMOL-NT cells assessed as doubling time at 0 to 10 uM; format: toxicity, cell-based
How it was run: (§1)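 BMOL-NT (low passage, p<15) or BMOL-T (p>30) mouse liver progenitor cells in Williams' E medium. Seeded at 1,500 (NT) or 1,000 (T) cells per well, allowed to attach, then compound added as 2x solution to 1x final. Cellavista imaging twice daily for 5 days or until 80% confluent. Log % well coverage plotted against time; doubling time taken from log-phase linear portion.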

[2] = Anticancer activity against BMOL-T cells assessed as doubling time at 0 to 6 uM; format: functional, Mus musculus; how it was run: as §1
[3] = Anticancer activity against BMOL-T cells assessed as doubling time at 8 uM; format: functional, Mus musculus; how it was run: as §1
[4] = Anticancer activity against BMOL-T cells assessed as doubling time at 10 uM; format: functional, Mus musculus; how it was run: as §1
BMOL-T [5] = test: Anticancer activity against BMOL-T cells assessed as cell growth inhibition at 10 uM; format: functional, cell-based; conditions: Mus musculus; how it was run: as §1
[6] = Growth inhibition of BMOL-T cells assessed as increase in doubling time at 8 uM after 2 days relative to control; format: functional, Mus musculus; parameters: scale not given: the % may be the effect or the level left; how it was run: as §1
[7] = Growth inhibition of BMOL-T cells assessed as increase in doubling time at 10 uM after 2 days relative to control; format: functional, Mus musculus; parameters: scale not given: the % may be the effect or the level left; how it was run: as §1
[8] = Antimitotic activity against BMOL-NT cells assessed as reduction in mitotic index at 10 uM measured after 3 days by phosphohistone H3 staining-based method; format: cell-based; parameters: scale not given: the % may be the effect or the level left; conditions: mouse, 72 h
How it was run: (§2)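 BMOL-NT or BMOL-T cells, compound at 10 μM for three days. Fixed in 4% paraformaldehyde/0.1% Triton X-100, then phospho-histone H3 antibody 60 min at room temperature with nuclear counterstain, Cellavista imaging. Colcemid 1 μg/mL overnight as positive control. Mitotic index is % positive cells per well, mean of replicate wells, three cell lots.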

[9] = Antimitotic activity against BMOL-T cells assessed as mitotic index at 10 uM measured after 3 days by phosphohistone H3 staining-based method relative to control; format: functional, Mus musculus; how it was run: as §2
[10] = Induction of apoptosis in BMOL-NT cells assessed as increase in fragmented DNA at 10 uM measured after 3 days relative to control; format: cell-based; conditions: mouse, 72 h
How it was run: (§3)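 BMOL-NT or BMOL-T cells, compound at 10 μM for three days. Fixed in 4% paraformaldehyde/0.1% Triton X-100, DNA fragmentation labelling reaction 60 min at 37 °C, nuclear dye 5 min, Cellavista imaging. Cisplatin 8 μg/mL for 24 h as positive control. Apoptotic index is % cells with fragmented DNA per well, three cell lots.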

[11] = Induction of apoptosis in BMOL-T cells assessed as increase in fragmented DNA at 10 uM measured after 3 days relative to control; format: functional, Mus musculus; how it was run: as §3
[12] = biological target: T1, Nuclear factor NF-kappa-B p100 subunit (Mus musculus) (UniProt Q9WTK5); test: Inhibition of NF-kappaB2 in BMOL-T cells assessed as reduction in p52 formation by western blot analysis relative to control; format: cell-based; conditions: concentration not given here
T1 sequence (whole entry): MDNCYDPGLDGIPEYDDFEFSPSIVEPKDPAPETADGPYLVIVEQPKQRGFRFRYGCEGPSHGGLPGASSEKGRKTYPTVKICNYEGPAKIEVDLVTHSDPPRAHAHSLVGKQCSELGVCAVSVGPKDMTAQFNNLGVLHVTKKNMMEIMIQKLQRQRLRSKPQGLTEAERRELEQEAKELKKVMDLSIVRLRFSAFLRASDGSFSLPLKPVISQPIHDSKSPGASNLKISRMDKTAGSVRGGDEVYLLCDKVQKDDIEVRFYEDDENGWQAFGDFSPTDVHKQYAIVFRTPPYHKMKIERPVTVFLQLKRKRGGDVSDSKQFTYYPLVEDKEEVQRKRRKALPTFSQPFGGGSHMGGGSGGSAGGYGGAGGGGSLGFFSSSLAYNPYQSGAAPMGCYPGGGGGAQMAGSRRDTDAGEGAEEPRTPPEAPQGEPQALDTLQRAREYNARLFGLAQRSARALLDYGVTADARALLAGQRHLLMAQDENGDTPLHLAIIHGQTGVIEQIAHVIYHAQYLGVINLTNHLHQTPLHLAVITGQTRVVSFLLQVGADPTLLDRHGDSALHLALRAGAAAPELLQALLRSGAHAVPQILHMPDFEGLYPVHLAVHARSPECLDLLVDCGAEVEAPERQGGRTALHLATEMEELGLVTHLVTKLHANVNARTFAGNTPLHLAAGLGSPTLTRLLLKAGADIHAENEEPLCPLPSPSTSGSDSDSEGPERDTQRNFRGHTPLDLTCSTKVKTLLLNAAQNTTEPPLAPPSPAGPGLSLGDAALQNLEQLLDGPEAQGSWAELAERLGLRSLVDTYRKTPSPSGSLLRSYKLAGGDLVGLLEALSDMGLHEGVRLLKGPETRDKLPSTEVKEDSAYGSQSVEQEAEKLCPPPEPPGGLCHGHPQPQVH
How it was run: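 BMOL-T cells exposed to compound as in the growth assay, lysed in DISC buffer. Western blot with primary antibodies overnight and HRP secondaries 1 h, all diluted in 5% skim milk in TBS-T, chemiluminescent detection. Bands normalised to β-actin; p52/p100 ratio and phospho-p65 compared with control.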

[13] = Growth inhibition of BMOL-NT cells; format: cell-based; conditions: mouse; how it was run: as §1
[14] = Growth inhibition of BMOL-T cells; format: functional; conditions: Mus musculus; how it was run: as §1
Mus musculus [15] = species on record: Mus musculus; test: Cytotoxicity against BMOL-NT cells assessed as cell growth inhibition at 10 uM; format: toxicity, cell-based; how it was run: as §1
Mus musculus [16] = species on record: Mus musculus; test: Cytotoxicity against BMOL-NT cells assessed as induction of cell death at 100 uM; format: toxicity, cell-based
How it was run: (§4)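 Mouse bipotential oval (liver progenitor) line BMOL-NT (passage <15) grown in Williams' E medium with 5% FBS, EGF, IGF-II and insulin. Plated at 1,500 cells/well; next day compound added as a 2x solution to give 1x final. Confluency imaged on Cellavista twice daily for 5 days or until 80% confluent. Growth curves plotted from log confluency; doubling time taken from the log-phase linear portion.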

BMOL-T [17] = test: Anticancer activity against BMOL-T cells assessed as cell growth inhibition at 100 uM; format: functional, cell-based; conditions: Mus musculus; how it was run: as §1
Mus musculus [18] = species on record: Mus musculus; test: Cytotoxicity against BMOL-NT cells assessed as induction of cell death up to 100 uM; format: toxicity, cell-based; how it was run: as §4
[19] = Growth inhibition of BMOL-NT cells assessed as doubling time at 8 uM (reference value: 29 to 32.5 hrs); format: cell-based; conditions: mouse; how it was run: as §1
[20] = Growth inhibition of BMOL-NT cells assessed as doubling time at 10 uM (reference value: 29 to 32.5 hrs); format: cell-based; conditions: mouse; how it was run: as §1
[21] = Growth inhibition of BMOL-NT cells assessed as increase in doubling time at 8 uM after 2 days relative to control; format: cell-based; parameters: scale not given: the % may be the effect or the level left; conditions: mouse, 48 h; how it was run: as §1
[22] = Growth inhibition of BMOL-NT cells assessed as increase in doubling time at 10 uM after 2 days relative to control; format: cell-based; parameters: scale not given: the % may be the effect or the level left; conditions: mouse, 48 h; how it was run: as §1
[23] = Growth inhibition of BMOL-T cells assessed as doubling time at 8 uM (reference value: 27 to 34 hrs); format: functional, Mus musculus; how it was run: as §1
[24] = Growth inhibition of BMOL-T cells assessed as doubling time at 10 uM (reference value: 27 to 34 hrs); format: functional, Mus musculus; how it was run: as §1
[25] = Growth inhibition of BMOL-NT cells assessed as population doubling time at 0.5 uM (reference value: 29 to 32.5 hrs); format: cell-based; conditions: mouse; how it was run: as §1
[26] = Growth inhibition of BMOL-NT cells assessed as population doubling time at 1 uM (reference value: 29 to 32.5 hrs); format: cell-based; conditions: mouse; how it was run: as §1
[27] = Growth inhibition of BMOL-NT cells assessed as population doubling time at 2 uM (reference value: 29 to 32.5 hrs); format: cell-based; conditions: mouse; how it was run: as §1
[28] = Growth inhibition of BMOL-NT cells assessed as doubling time at 4 uM (reference value: 29 to 32.5 hrs); format: cell-based; conditions: mouse; how it was run: as §1
[29] = Growth inhibition of BMOL-T cells assessed as doubling time at 0.5 uM (reference value: 27 to 34 hrs); format: functional, Mus musculus; how it was run: as §1
[30] = Growth inhibition of BMOL-T cells assessed as doubling time at 1 uM (reference value: 27 to 34 hrs); format: functional, Mus musculus; how it was run: as §1
[31] = Growth inhibition of BMOL-T cells assessed as doubling time at 2 uM (reference value: 27 to 34 hrs); format: functional, Mus musculus; how it was run: as §1
[32] = test system: BMOL-NT cells (Mus musculus); test: Growth inhibition of BMOL-NT cells at 10 uM after 2 days relative to control; conditions: 48 h, read-out: GI

Structure (SMILES): CC(C)c1ccc(Nc2cccc3c2C(=O)N(C2CCC(=O)NC2=O)C3=O)cc1 (stereo not drawn)
- Time (Mus musculus [1]): 31 h
- Time [2]: 23 h
- Time [3]: 26 h
- Time [4]: 30 h
- growth inhibition (GI) (BMOL-T [5]): Active
- Activity [6]: 11%
- Activity [7]: 26 - 27%
- Activity [8]: Non-Toxic
- Activity [9]: 34%
- fold change (FC) [10]: 1.5
- fold change (FC) [11]: 1.6 - 4
- inhibition [12]: 30%
- GI50 [13]: 60 µM
- GI50 [14]: 40 µM
- Activity (Mus musculus [15]): Non-Toxic

Structure (SMILES): CC(C)(C)c1ccc(Nc2ccc3c(c2)C(=O)N(C2CCC(=O)NC2=O)C3=O)cc1 (stereo not drawn)
- Activity (Mus musculus [16]): Toxic
- growth inhibition (GI) (BMOL-T [17]): Active
- GI50 [13]: 100 µM
- GI50 [14]: 100 µM

Structure (SMILES): CCCCCc1ccc(Nc2cccc3c2C(=O)N(C2CCC(=O)NC2=O)C3=O)cc1 (stereo not drawn)
- Activity (Mus musculus [16]): Toxic
- growth inhibition (GI) (BMOL-T [17]): Active
- GI50 [13]: 100 µM
- GI50 [14]: 100 µM

Structure (SMILES): O=CC#Cc1ccc2c(c1)C(=O)N(C1CCC(=O)NC1=O)C2=O (stereo not drawn)
- Activity (Mus musculus [18]): Non-Toxic

Structure (SMILES): CNC(=O)c1cc(Oc2ccc(NC(=O)Nc3ccc(Cl)c(C(F)(F)F)c3)cc2)ccn1 [SORAFENIB]
- Time [19]: 58 to 74 h
- Time [20]: 68 h
- Activity [21]: 100 to 128%
- Activity [22]: 101 to 134%
- Time [23]: 65 to 66 h
- Time [24]: 79 h
- Activity [6]: 36 - 144%
- Activity [7]: 193 - 235%
- Activity [8]: 66 to 87%
- Activity [9]: 62%
- fold change (FC) [10]: 2.5 to 18.1
- fold change (FC) [11]: 38
- Time [25]: 31.9 to 32.5 h
- Time [26]: 32.5 to 34.7 h
- Time [27]: 33.3 to 33.7 h
- Time [28]: 37.4 to 37.9 h
- Time [29]: 28.05 to 35 h
- Time [30]: 33.2 to 34.2 h
- Time [31]: 34.4 to 35 h
- inhibition of growth at 10 µM [32]: 70%

Structure (SMILES): Nc1cccc2c1CN(C1CCC(=O)NC1=O)C2=O (stereo not drawn) [LENALIDOMIDE]
- Activity (Mus musculus [16]): Toxic
- GI50 [13]: 100 µM

Structure (SMILES): O=C1CCC(N2C(=O)c3ccccc3C2=O)C(=O)N1 (stereo not drawn) [THALIDOMIDE]
- Activity (Mus musculus [16]): Toxic
- GI50 [13]: 100 µM

Structure (SMILES): O=CC#Cc1cccc2c1C(=O)N(C1CCC(=O)NC1=O)C2=O (racemic)
- Activity (Mus musculus [18]): Non-Toxic

Structure (SMILES): CCCCCc1ccc(Nc2ccc3c(c2)C(=O)N(C2CCC(=O)NC2=O)C3=O)cc1 (stereo not drawn)
- growth inhibition (GI) (BMOL-T [5]): Active
- GI50 [13]: 60 µM
- GI50 [14]: 60 µM
- Activity (Mus musculus [15]): Non-Toxic
